# MrgX1 antagonist: blocks BAM8-22 activation of human MrgX1 receptor | Q96LB2 | B-score at 10 µM | 310,000 compounds, 1.3% hits | MRGX1-HEK293 calcium flux, Fluo-4, BAM8-22 antagonism; active compounds read low;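 active means calcium-response B-score plate-corrected more than 3 library SD below zero, starting fluorescence within 5 deviations, no agonist response on first addition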;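 further: peak minus trough fluorescence over baseline after final BAM8-22 challenge near maximal dose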
# Target sequence (Q96LB2 whole entry, looked up): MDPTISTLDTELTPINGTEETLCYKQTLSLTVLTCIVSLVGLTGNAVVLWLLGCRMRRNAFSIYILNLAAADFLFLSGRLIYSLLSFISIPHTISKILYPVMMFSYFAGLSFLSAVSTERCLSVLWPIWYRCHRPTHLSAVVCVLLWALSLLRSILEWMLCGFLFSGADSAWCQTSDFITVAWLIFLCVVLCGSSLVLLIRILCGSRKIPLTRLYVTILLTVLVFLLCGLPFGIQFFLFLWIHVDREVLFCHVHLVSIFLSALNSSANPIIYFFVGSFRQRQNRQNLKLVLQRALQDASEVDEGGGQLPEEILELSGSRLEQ
# MrgX1 agonist: human MrgX1 receptor agonism, primary screen | MrgX1-HEK293 cells, Fluo-4 calcium fluorescence, agonist mode; active compounds read high | B-score at 10 µM | 310,000 compounds, 0.44% hits;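 active means calcium response B-score plate-corrected fluorescence ratio at least 3 library SD, with starting fluorescence B-score inside 5 SD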
#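 Test system: HEK293 cells stably expressing human MrgX1 receptor; amount: 15,000 cells per well; doses: compound delivered in addition one of three; times: overnight plating before 1 h dye loading; detection: Fluo-4 NW calcium-flux fluorescence, kinetic read; read-out basis: B-scored fluorescence response ratio; controls: positive and negative controls per plate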
# RGS4 act: RGS4 potentiation or activation. HEK293 M3R/inducible RGS4, carbachol calcium flux Fluo4; active compounds read low. B-score at 10 µM. 310,000 compounds, 0.92% hits. AID 463111;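 active means B-score of the integrated calcium signal more than 4 SD below the library mean, with starting fluorescence not abnormally high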;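 further: negative B-score means reduced calcium response which marks RGS4 activation or potentiation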
#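 test system = M3R-expressing HEK293 line, RGS4 induced by doxycycline | probe or stimulus = carbachol at ECmax as muscarinic agonist stimulus | timing = dye loading 30 min 37 °C, buffer rest 30 min RT | signal = calcium dye Fluo4 fluorescence | evaluation = B score from integrated fluorescence ratio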
# RGS4 block: human RGS4 inhibition; P49798; HEK293 M3R/RGS4 inducible, Fluo-4 calcium flux; active compounds read high; triggered by carbachol at its EC20; B-score at 10 µM; 310,000 compounds, 0.45% hits; AID 463165;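 active means B-score, a plate-corrected calcium signal, over three deviations above library mean, with baseline fluorescence within five deviations of library mean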;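 further: RGS4 expression induced by doxycycline in cells with stable M3 receptor; B-score is computed from the integrated fluorescence ratio over baseline after carbachol; higher B-score means a larger calcium signal and so more RGS4 inhibition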
# Target sequence (P49798 whole entry, looked up): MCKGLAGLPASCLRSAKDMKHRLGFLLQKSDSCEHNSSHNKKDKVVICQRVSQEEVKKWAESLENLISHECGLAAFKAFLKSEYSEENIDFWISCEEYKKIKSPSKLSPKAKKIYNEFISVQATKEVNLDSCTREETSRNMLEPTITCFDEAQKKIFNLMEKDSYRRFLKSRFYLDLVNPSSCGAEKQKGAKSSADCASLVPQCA
# MrgX1 allo act: human MrgX1 positive allosteric modulation, primary screen; Q96LB2; MrgX1-HEK293, Fluo-4 calcium flux, FDSS; active compounds read high; B-score at 10 µM; 310,000 compounds, 0.63% hits;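 active means plate-corrected calcium response at least 3 library SD above typical, normal starting fluorescence, not activating the receptor alone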;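 further: compound read alongside a low EC10 to EC30 dose of BAM8-22 agonist; peak minus trough fluorescence over baseline measured at the second addition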
# MrgX1 antag conf: human MrgX1 receptor antagonism, re-confirmation screen; 2,300 compounds, 19% hits; remaining BAM8-22 calcium response % of control (active compounds read low), % at 10 µM; MrgX1-HEK293, BAM8-22 calcium flux, Fluo-4; active compounds read low; shares compounds with MrgX1 antagonist;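 active means remaining agonist calcium response no higher than 100% minus 3 SD of agonist-only control wells, with starting fluorescence near control levels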;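 further: agonist BAM8-22 given at a near maximal EC90 to ECmax level; peak minus minimum fluorescence divided by baseline after agonist addition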
# HEK293 Ca flux: activity in parental HEK293 cells lacking MrgX1. 4,000 compounds, 2% hits. Fluo-4 calcium fluorescence, FDSS. fluorescence ratio F(max-min)/F0 at 10 µM. shares compounds with MrgX1 antagonist;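 active means duplicate-averaged calcium fluorescence ratio at least three times the standard deviation of buffer wells, a nonspecific response in parental cells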
# HEK293 Ca counter: activity in parental HEK293 cells without MrgX1; shares compounds with MrgX1 antagonist; parental HEK293 calcium flux, Fluo-4 fluorescence ratio; active compounds read high; fluorescence ratio F(max-min)/F0 at 10 µM; 4,000 compounds, 0.4% hits;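 active means calcium fluorescence ratio, averaged over duplicates, at least 3 SD of the buffer-well ratio, meaning a nonspecific response in receptor-free cells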;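 further: untransfected parental HEK293 lacking MrgX1 used as counterscreen for MrgX1 allosteric activators; fluorescence change taken during the second addition on a kinetic imager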
# HEK293 Ca cntr2: MrgX1 activator counter-screen hit in parental HEK293 cells | shares compounds with MrgX1 antagonist | Fluo-4 calcium fluorescence (FDSS); active compounds read high | fluorescence ratio F(max-min)/F0 at 10 µM | 4,000 compounds, 8.7% hits | AID 624115;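 active means calcium fluorescence ratio at least three times the spread of buffer wells, meaning a non-specific response in parental cells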
# * marks the source's active call; other numbers are inactive results; i = inactive; · = no result given. This is a sample that favours compounds with a hit; in the whole collection about 3.5% have one here.
SMILES,MrgX1 antagonist,MrgX1 agonist,RGS4 act,RGS4 block,MrgX1 allo act,MrgX1 antag conf,HEK293 Ca flux,HEK293 Ca counter,HEK293 Ca cntr2
Clc1ccc2nnnc(-c3ccccc3)c2c1,-4.6*,i,i,i,i,i,i,i,i
CCCn1c(CCc2ccccc2)n[nH]c1=S,-7.5*,i,i,i,i,i,i,i,i
Cn1cnnc1SCC(=O)Nc1ncc(C(F)(F)F)cc1Cl,i,i,i,i,i,·,·,·,·
C=CCSc1nc(N)c(C(=O)Nc2ccccc2OC)cc1C(=O)Nc1ccccc1,-5.9*,i,i,i,i,78%*,i,i,i
Cc1cccc(NC(=O)CC(=O)Nc2cccc(C)c2)c1,i,i,i,i,i,·,·,·,·
NC(=O)c1ccc(NC(=O)CS(=O)(=O)c2cn(CC(=O)N3CCCCC3)c3ccccc23)cc1,i,i,i,i,i,·,·,·,·
COc1ccc(C(=O)N2CCCC2)cc1S(=O)(=O)N1CCOCC1,i,i,i,i,i,·,·,·,·
CC1CCN(C(=O)c2cc(F)c(F)cc2Cl)CC1,-5.2*,i,i,i,i,i,i,i,i
O=C(Nc1ccc2nn(-c3ccccc3)nc2c1)c1cccnc1,-5.7*,i,i,i,i,84%*,i,i,i
CCOC(=O)Cc1csc(NS(=O)(=O)Cc2ccccc2)n1,-12*,i,i,i,i,i,i,i,i
O=S(=O)(Nc1nc2ccccc2nc1NCC1CCCO1)c1cccc(Cl)c1 (stereo not drawn),i,i,i,i,i,·,·,·,·
Cc1ccc(C(=O)C2=C(O)C(=O)N(Cc3cccnc3)C2c2ccc(Br)cc2)o1 (stereo not drawn),-11*,i,i,i,i,i,i,i,i
COc1cccc(C(=O)Nc2cccc(C(C)=O)c2)c1,-8*,i,i,i,i,i,i,i,i
Cc1cccc(C(=O)Nc2scc(-c3ccc(Br)cc3)c2C(=O)O)c1,i,i,i,i,i,·,·,·,·
O=C(NCc1ccccc1)c1cccc(COc2ccc(Cl)cc2)c1,i,i,i,i,i,·,·,·,·
O=C(Cc1ccc2c(c1)OCCO2)c1c(O)cc(O)cc1O,-5.2*,i,i,i,i,71%*,i,i,i
CN(C)S(=O)(=O)c1cccc(NC(=O)CO/N=C(\N)c2ccccc2)c1,i,i,i,i,i,·,·,·,·
NC(=O)c1ccsc1NC(=O)CCS(=O)(=O)c1ccc(F)cc1,-5.9*,i,i,i,i,80%*,i,i,i
CCn1cc([N+](=O)[O-])c(C(=O)Nc2nc(-c3ccc(C)cc3)c(C)s2)n1,-10*,i,i,i,i,i,i,i,i
Cc1cccc(C)c1NC(=O)CSc1nc(C2CC2)nc2ccccc12,i,i,i,i,i,·,·,·,·
Cn1c(=O)c2nnn(/N=C(\c3ccccc3)C3CC3)c2n(C)c1=O,-5.1*,i,i,i,i,68%*,i,i,i
CCNC(=S)NCc1ccco1,-6.2*,i,i,i,i,i,i,i,i
COc1ccc(CCN2C(=S)N(c3ccccc3)C(=O)C2CC(=O)O)cc1OC (stereo not drawn),i,i,i,i,i,·,·,·,·

# Screening data (PubChem)
